A selection: hits, their analogues and other compounds. The true share with any hit is near 2.5%.
RORa activator: activators of orphan receptor RORA, primary screen, cell-based, luminescence. activation, % at 10 µM. Nuclear receptor ROR-alpha (Homo sapiens), P35398. 65,000 tested, 1.5% active. AID 560, 2006. CHO-K1 Gal4-RORA LBD luciferase reporter; percent increase over mock-subtracted basal signal;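 active = activation above the mean of all tested compounds plus 3 SD, cut at about 49% in these data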
JNK3 inh: JNK3 kinase activity inhibitors, primary screen, biochemical, human, purified enzyme; Mitogen-activated protein kinase 10 (Homo sapiens), P53779; HTS; inhibition, % at 8 µM; 60,000 tested, 0.61% active; AID 746, 2007; in the data active = inhibition above about 17%
SF1 activator: activators of human SF-1, primary screen, cell-based, CHO-K1, Gal4-SF-1 LBD, luciferase luminescence | 65,000 tested, 1.9% active | CHO-K1 Gal4-SF-1 LBD luciferase reporter; % increase over DMSO SF-1-specific signal | Steroidogenic factor 1 (Homo sapiens), Q13285 | activation, % at 10 µM;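 active = activation above the mean activation of all tested compounds plus 3 SD, cut at about 50% in these data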
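Material: Transient Gal4-SF-1 LBD reporter, CHO-K1 | Input: 4,000 cells/well | Dosing: One dose, 10 µM compound, 1% DMSO | Incubation: 20 h compound treatment, 37 °C | Detection: SteadyLite luciferase luminescence | Evaluation: Percent activation relative to DMSO median and mock-transfected background | Benchmarks: DMSO-treated SF-1-transfected cells as negative, DMSO-treated mock-transfected cells lacking SF-1 as background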
ROCK2 inh: inhibitors of human ROCK2 kinase, primary screen, biochemical, high-throughput, luminescence | purified ROCK2, Kinase-Glo ATP depletion luminescence | AID 604, 2007 | inhibition, % at 6 µM | 60,000 tested, 0.35% active | Rho-associated protein kinase 2 (Homo sapiens), O75116;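 active = inhibition above the screen-wide mean inhibition plus 3 SD, cut at about 18% in these data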
Target sequence (O75116 whole entry, looked up): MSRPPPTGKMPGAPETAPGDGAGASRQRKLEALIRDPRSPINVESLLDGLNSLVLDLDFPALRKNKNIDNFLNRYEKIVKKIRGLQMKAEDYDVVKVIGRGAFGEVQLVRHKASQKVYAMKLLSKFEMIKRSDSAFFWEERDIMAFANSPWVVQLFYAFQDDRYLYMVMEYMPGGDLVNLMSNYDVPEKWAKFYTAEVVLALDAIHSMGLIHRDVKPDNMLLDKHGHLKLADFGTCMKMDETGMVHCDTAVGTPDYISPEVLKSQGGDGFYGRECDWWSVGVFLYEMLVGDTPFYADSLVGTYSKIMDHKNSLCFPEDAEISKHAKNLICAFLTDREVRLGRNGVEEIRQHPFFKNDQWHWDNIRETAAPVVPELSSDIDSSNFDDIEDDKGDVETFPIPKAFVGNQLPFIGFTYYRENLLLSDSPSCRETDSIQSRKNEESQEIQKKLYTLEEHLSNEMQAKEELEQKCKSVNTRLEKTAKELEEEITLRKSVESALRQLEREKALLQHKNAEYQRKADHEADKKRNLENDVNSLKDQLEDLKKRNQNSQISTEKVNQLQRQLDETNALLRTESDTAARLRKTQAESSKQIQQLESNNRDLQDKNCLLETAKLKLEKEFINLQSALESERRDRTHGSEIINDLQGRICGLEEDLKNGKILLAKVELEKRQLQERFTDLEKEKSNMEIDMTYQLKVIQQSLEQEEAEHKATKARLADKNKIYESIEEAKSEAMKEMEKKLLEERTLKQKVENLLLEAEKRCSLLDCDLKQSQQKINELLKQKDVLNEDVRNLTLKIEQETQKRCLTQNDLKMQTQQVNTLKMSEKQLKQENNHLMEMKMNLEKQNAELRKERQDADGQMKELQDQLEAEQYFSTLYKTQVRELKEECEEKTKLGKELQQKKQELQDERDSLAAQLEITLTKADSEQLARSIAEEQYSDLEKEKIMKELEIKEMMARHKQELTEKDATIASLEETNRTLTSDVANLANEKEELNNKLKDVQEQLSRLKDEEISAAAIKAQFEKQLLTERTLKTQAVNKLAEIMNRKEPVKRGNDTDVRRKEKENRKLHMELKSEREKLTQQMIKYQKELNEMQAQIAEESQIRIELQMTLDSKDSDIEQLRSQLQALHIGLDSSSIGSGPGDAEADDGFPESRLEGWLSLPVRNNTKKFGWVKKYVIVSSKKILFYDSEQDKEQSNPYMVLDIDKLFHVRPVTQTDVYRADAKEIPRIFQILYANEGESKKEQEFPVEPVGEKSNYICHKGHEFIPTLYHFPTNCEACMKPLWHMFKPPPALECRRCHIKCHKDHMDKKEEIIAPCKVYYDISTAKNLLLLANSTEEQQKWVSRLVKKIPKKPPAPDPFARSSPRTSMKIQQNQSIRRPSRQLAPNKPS
PKA inh: inhibitors of human PKA kinase activity, primary screen, biochemical, ATP-depletion luminescence, Kemptide substrate | cAMP-dependent protein kinase catalytic subunit alpha (Homo sapiens), P17612 | PKA Kemptide phosphorylation, Kinase-Glo ATP luminescence | inhibition, % at 6 µM | 65,000 tested, 0.1% active | AID 524, 2006;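 active = inhibition above the screen-wide mean inhibition plus 3 SD, cut at about 21% in these data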
MT1-MMP txn act: MT1-MMP promoter reporter activation – cell-based, luciferase luminescence, primary screen; HT1080 MT1-MMP promoter luciferase reporter, overnight; active compounds read high; activation factor at 10 µM; 86,000 tested, 0.16% active;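 active = activation factor of at least 2 for MT1-MMP transcription at 10 µM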
Each line names hits and unclear results; the compound was inactive in the other large screens.

Cc1c(C)c2cc(Cl)c(OCc3nn[nH]n3)cc2oc1=O	none
O=C(NCCc1c[nH]c2ccccc12)c1cnc2n(c1=O)CCS2	RORa activator 60
Cc1cc(C)n(-c2ccc(C(=O)Nc3ccc4c(c3)OCCO4)cc2)n1	RORa activator 75
Cc1ccc(CN(c2ccc(C(=O)N3CCCC3)cc2)S(C)(=O)=O)cc1	none
CC(=O)N1CCN2C(=O)C1CCCC(=O)c1cc(C)ccc12 (stereo not given)	none (no result: RORa activator, JNK3 inh, SF1 activator, ROCK2 inh, PKA inh)
CCOC(=O)c1n[nH]c2ccccc12	JNK3 inh 38
O=C1CC(c2cccs2)Sc2nc3ccccc3n21 (stereo not given)	SF1 activator 80
O=C(Nc1ccncc1)C1CCCN(S(=O)(=O)c2cccc3cccnc23)C1 (stereo not given)	RORa activator 57, ROCK2 inh 75 (no result: MT1-MMP txn act)
S=c1[nH]nc(-c2cccnc2)o1	none
CCOC(=O)c1cccc(NC(=O)c2cc3sccc3n2C)c1	SF1 activator 55
COc1cc(C(=O)OCC(=O)c2cc(C)n(C)c2C)cc(OC)c1OC	SF1 activator 52
CS(=O)(=O)c1ccc2nc(NC(=O)C3COc4ccccc4O3)sc2c1 (stereo not given)	SF1 activator 52
Cc1cccc(-n2ncc3c(N4CCC(C)CC4)ncnc32)c1	SF1 activator 70 (no result: MT1-MMP txn act)
CC1CCCN(c2ncnc3c2cnn3-c2ccc(Cl)cc2)C1 (stereo not given)	none (no result: MT1-MMP txn act)
Cc1occc1-c1nnc(SCC(=O)N2CCN(c3ccccc3F)CC2)n1C	none
COC(=O)C1=C(CCc2ccccc2)NC(=O)NC1c1cccc([N+](=O)[O-])c1 (stereo not given)	none (no result: RORa activator, JNK3 inh, SF1 activator, ROCK2 inh, PKA inh)
COc1ccc2nc(NC(=O)c3cccc(OCc4c(C)noc4C)c3)sc2c1	RORa activator 86
CC(=O)c1c(C)nc(-c2ccc(Cl)cc2)nc1N=CN(C)C	RORa activator 68, SF1 activator 76
CCCCCNC(CC(=O)Nc1ccc(OC)cc1)C(=O)O (stereo not given)	none
Cn1c(=O)[nH]c(=O)c2c1nc(N1CCNCC1)n2Cc1cccc2ccccc12	none
CC(=O)Oc1ccc(-c2nc(-c3cccnc3)no2)cc1	RORa activator 53
Cc1noc(C)c1CSc1nc2ccccc2s1	none
COc1cccc2cc(-c3cn4ccc(C)cc4n3)c(=O)oc12	none (no result: RORa activator, JNK3 inh, SF1 activator, ROCK2 inh, PKA inh)
C=CC[n+]1c(-c2ccc(OCC)cc2)csc1NNC(=O)Nc1ccccc1	none (no result: RORa activator, JNK3 inh, SF1 activator, ROCK2 inh, PKA inh)
COC(=O)[C@@H]1C[C@H]2CC[C@H](O)C[C@H]2N1Cc1c(F)cccc1Cl	none (no result: RORa activator, JNK3 inh, SF1 activator, ROCK2 inh, PKA inh)
Cc1cc(NCCN2CCOCC2)n2ncc(-c3ccc(Cl)cc3)c2n1	none
C1=C(c2ccccc2)CCN(c2ncnc3nc[nH]c23)C1	ROCK2 inh 24
CC1(C)Cc2nc3sc4c(=O)[nH]cnc4c3cc2CS1	SF1 activator 63
Cc1cc(-c2ccc(F)cc2)nc2cc(C(N)=O)nn12	none
O=C(NCc1ccccc1Cl)c1cnc2n(c1=O)CCS2	none
C#CCCCC(=S)Nc1ccccc1	none (no result: RORa activator, JNK3 inh, SF1 activator, ROCK2 inh, PKA inh)
CN(C)C(=O)CSc1nnc2sc3ccccc3n12	none
Cc1ncoc1C(=O)Nc1cccc(Cl)c1	none
C[C@@]1(C(NC(=O)c2cccs2)c2ccc(-c3ccccc3)cc2)C[C@H]1C1CCCCC1 (stereo not given in full)	none (no result: RORa activator, JNK3 inh, SF1 activator, ROCK2 inh, PKA inh)
CCCC/C=C/C(NC(=O)C(C)(C)C)c1ccccc1 (stereo not given)	none (no result: RORa activator, JNK3 inh, SF1 activator, ROCK2 inh, PKA inh)
Cc1c(NC(=O)C23CC4CC(CC(C)(C4)C2)C3)c(=O)n(-c2ccccc2)n1C	MT1-MMP txn act 2
CCc1c(C)nc2cc(-c3ccc(OC)cc3)[nH]n2c1=O	RORa activator 58
CCOC(=O)c1cnc2sc3c(n2c1=O)CCCC3	none
CCCn1nnnc1NCc1cccn1C	none
COc1ccccc1-c1nc(-c2ccncc2)no1	RORa activator 58
COc1ncnc2sc(-c3ccccc3)cc12	SF1 activator 51
CCc1cc(=O)oc2cc(C)cc(OC(=O)c3ccco3)c12	JNK3 inh 20

From PubChem BioAssay
